p-CIP stab down: lowers stability of the mouse p/CIP coactivator protein | Q05BA5 | F442A p/CIP-EGFP cells, EGFP fluorescence, 16 h | decrease of EGFP signal, % at 10 µM | 290,000 compounds, 0.01% hits;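 active means EGFP signal decrease of at least 30% at 10 µM or well 3 SD below plate mean, unless failing retest; inactive means the rest, including hits failing retest or dose response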
PP1 counter: blocks human PP1-alpha phosphatase, a PP5 counter-screen | P62136 | purified PP1alpha, OMFP fluorescence | inhibition, % at 6.7 µM | 320,000 compounds, 0.9% hits | AID 2235;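 active means inhibition above the mean inhibition of all tested compounds plus 3 SD, computed separately for each screening campaign, cut at about 15% in these data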
AI-2 QS mod: modulates the Vibrio harveyi AI-2 quorum sensing system. Vibrio harveyi JMH597 AI-2 luminescence/OD600 ratio, 9 h; hits give low values; strain lacks LuxN and CqsS sensors; 0 = neutral-control median. activity change, % at 7.5 µM. 300,000 compounds, 0.4% hits; in the data active means activity change below about -75%, passing the limit was not always enough;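 further: luminescence divided by OD600 gain over 9 h not by final OD600 alone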
T cruzi repl: T. cruzi replication inhibition; 300,000 compounds, 1.4% hits; inhibition, % (concentration not given with the values); T. cruzi beta-gal in NIH3T3, luminescence, 90 h;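 active means mean inhibition across valid replicates above about 55%, limit read from the data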;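 further: signal also drops with host cell toxicity which is not excluded here; higher percent means less beta-gal luminescence so fewer parasites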
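System: NIH/3T3 fibroblasts plus reporter T. cruzi. Medium: DMEM plus 2% FBS. Probe or stimulus: 5000 reporter trypomastigotes per well. Compound: single 50 nL compound addition per well in DMSO. Incubation: co-culture of at least 90 h after 3 h attachment. Detection: GalScreen β-gal luminescence, detergent lysis, 60 min. Evaluation: parasite load inhibition, %.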
UBC13 inh: blocks human UBC13 polyubiquitin chain formation; P61088; TR-FRET; inhibition, % at 20 µM; 330,000 compounds, 0.47% hits; AID 485273; in the data active means inhibition above about 45%, passing the limit was not always enough
Target sequence (P61088 whole entry, looked up): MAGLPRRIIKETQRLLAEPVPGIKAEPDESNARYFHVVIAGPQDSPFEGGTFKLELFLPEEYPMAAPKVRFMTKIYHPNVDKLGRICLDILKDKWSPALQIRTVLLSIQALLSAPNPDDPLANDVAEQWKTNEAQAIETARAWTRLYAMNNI
PP1 inh confirm: human PP1 phosphatase inhibition, confirmation | inhibition, % at 6.7 µM | purified PP1alpha, OMFP substrate fluorescence | AID 2358 | 1,900 compounds, 52% hits | shares compounds with PP1 counter;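 active means mean PP1 inhibition above a set limit taken from the earlier primary screen, cut at about 15% in these data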
PP5 inh counter: counter-screen for PP1 inhibitors: human PP5 phosphatase inhibition. 1,900 compounds, 4% hits. shares compounds with PP1 counter. inhibition, % at 6.7 µM. AID 2360. purified PP5c, OMFP fluorescence;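 active means mean PP5 inhibition over triplicate wells above about 9.5% taken from the earlier PP1 screen, limit read from the data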
Target sequence (P53041 whole entry, looked up): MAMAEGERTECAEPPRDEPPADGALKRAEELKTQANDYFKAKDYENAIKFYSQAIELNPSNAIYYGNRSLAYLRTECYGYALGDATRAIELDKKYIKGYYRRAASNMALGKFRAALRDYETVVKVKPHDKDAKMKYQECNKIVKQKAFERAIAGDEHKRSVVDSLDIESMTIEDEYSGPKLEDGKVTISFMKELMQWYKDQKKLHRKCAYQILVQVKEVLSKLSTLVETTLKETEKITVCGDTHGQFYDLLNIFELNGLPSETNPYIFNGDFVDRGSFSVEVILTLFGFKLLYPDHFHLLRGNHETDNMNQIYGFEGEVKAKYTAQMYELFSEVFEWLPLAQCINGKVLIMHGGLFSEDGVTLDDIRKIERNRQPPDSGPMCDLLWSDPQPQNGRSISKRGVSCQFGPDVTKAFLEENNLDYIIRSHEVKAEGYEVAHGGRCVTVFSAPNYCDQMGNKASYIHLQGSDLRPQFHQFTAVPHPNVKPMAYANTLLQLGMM
A number is an active result. Hits are enriched below; roughly 2.8% of the tested compounds scored in any of these assays.

Screening CCCOc1ccc(/C(O)=C2\C(=O)C(=O)N(c3ccccn3)C2c2ccccc2F)cc1C (stereo unspecified) returned p-CIP stab down inactive, PP1 counter 23.6, AI-2 QS mod inactive, T cruzi repl inactive, UBC13 inh inactive, PP1 inh confirm 26.3 and PP5 inh counter inactive.
Screening Cc1cccc(-c2nnc(NC(=O)c3ccc(N4C(=O)CCC4=O)cc3)s2)c1 returned p-CIP stab down inactive, PP1 counter 19, AI-2 QS mod inactive, T cruzi repl inactive, UBC13 inh inactive, PP1 inh confirm inactive and PP5 inh counter inactive.
COc1ccc(C2NCCc3c2[nH]c2ccccc32)cc1CSc1nc2ccccc2s1 (stereo unspecified) was read as p-CIP stab down inactive, PP1 counter 19, AI-2 QS mod inactive, T cruzi repl inactive, PP1 inh confirm inactive and PP5 inh counter inactive.
`COc1ccc2[nH]c(=O)c(CN(Cc3nnnn3Cc3ccco3)C3CCCCC3)cc2c1` gave p-CIP stab down inactive, PP1 counter inactive, AI-2 QS mod inactive, T cruzi repl inactive and UBC13 inh inactive.
`C/C(=N\O)C1CCCCC1` gave p-CIP stab down inactive, PP1 counter inactive, AI-2 QS mod inactive, T cruzi repl inactive and UBC13 inh inactive.
Screening O=C(NCCc1ccccc1)C1CCC(=O)N(Cc2cccc(C(F)(F)F)c2)C1 (stereo unspecified) returned p-CIP stab down inactive, AI-2 QS mod inactive, T cruzi repl inactive and UBC13 inh inactive.
COc1ccc(C(=O)Nc2ccccc2N2CCN(C(=O)c3ccccc3)CC2)cc1Br was read as p-CIP stab down inactive, PP1 counter inactive, AI-2 QS mod inactive, T cruzi repl inactive and UBC13 inh inactive.
`O=S(=O)(c1ccccc1)N(CC(O)Cn1c2ccccc2c2ccccc21)c1ccccc1` (stereo unspecified) gave p-CIP stab down inactive, PP1 counter inactive, AI-2 QS mod inactive, T cruzi repl inactive and UBC13 inh inactive.
For N#Cc1c(=O)c2nc(NCc3ccccc3)ncc2n2ccccc12 the results were p-CIP stab down inactive, PP1 counter inactive, AI-2 QS mod inactive, T cruzi repl inactive and UBC13 inh inactive.
CC(=O)Cc1nsc(NC(=O)c2ccc(-c3cccc(Cl)c3)o2)n1 was read as p-CIP stab down inactive, PP1 counter 29, AI-2 QS mod inactive, T cruzi repl inactive, UBC13 inh inactive, PP1 inh confirm inactive and PP5 inh counter inactive.
Cc1cccc(OC(=O)CCN2C(=O)C3C4C=CC(C5CC45)C3C2=O)c1C (stereo unspecified) was read as p-CIP stab down inactive, PP1 counter inactive, AI-2 QS mod inactive, T cruzi repl inactive and UBC13 inh inactive.
For COc1ccc(OC)c(NC(=O)CSc2nnc(CCCO)n2-c2ccccc2)c1 the results were p-CIP stab down inactive, PP1 counter 20.9, AI-2 QS mod inactive, T cruzi repl inactive, UBC13 inh inactive, PP1 inh confirm inactive and PP5 inh counter inactive.
Screening CC[C@@H](Nc1ncnc2c1oc1ccccc12)C(=O)O returned p-CIP stab down inactive, PP1 counter inactive, AI-2 QS mod inactive, T cruzi repl inactive and UBC13 inh inactive.
For OC(COc1ccc(OCc2ccccc2)cc1)CN1CCOCC1 (stereo unspecified) the results were p-CIP stab down inactive, PP1 counter inactive, AI-2 QS mod inactive, T cruzi repl inactive and UBC13 inh inactive.
For Cc1cc2nc(-c3ccc(SCC(=O)Nc4ccc(S(=O)(=O)N5CCCC5)cc4)nc3)[nH]c2cc1C the results were p-CIP stab down inactive, PP1 counter 35, AI-2 QS mod inactive, T cruzi repl inactive, UBC13 inh inactive, PP1 inh confirm 34 and PP5 inh counter inactive.
Screening CN1/C(=C/c2cc[n+](C)c3ccccc23)C=Cc2ccccc21 returned p-CIP stab down inactive.
`CCOC(=O)c1sc(-n2[nH]c(C)cc2=O)nc1C` gave p-CIP stab down inactive, PP1 counter 19, AI-2 QS mod inactive, T cruzi repl inactive, UBC13 inh inactive, PP1 inh confirm inactive and PP5 inh counter inactive.
For O=C(COc1ccc(F)cc1)Nc1nc(-c2ccccn2)cs1 the results were PP1 counter 26.7, AI-2 QS mod inactive, T cruzi repl inactive, UBC13 inh inactive, PP1 inh confirm 34.7 and PP5 inh counter inactive.
`O=C(O)c1cc(-c2cccs2)nn1-c1ccc(F)cc1` gave p-CIP stab down inactive, PP1 counter 19.1, AI-2 QS mod inactive, T cruzi repl inactive, UBC13 inh inactive, PP1 inh confirm 17.5 and PP5 inh counter inactive.
Screening O=C(NCc1ccccc1)C1=C[C@@H](c2csc3ccccc23)C[C@@H](OCc2ccc(CO)cc2)O1 returned p-CIP stab down inactive, PP1 counter inactive, AI-2 QS mod inactive, T cruzi repl inactive and UBC13 inh inactive.
CCCCNC(=O)C(c1ccc(OCC(=O)OC)c(C(=O)OC)c1)N(CCOC)C(=O)CCCCCN1C(=O)NC(c2ccc(-c3ccccc3)cc2)C(C(=O)OCc2ccccc2)=C1C (stereo unspecified) was read as p-CIP stab down inactive, PP1 counter 34.7, AI-2 QS mod inactive, T cruzi repl inactive, UBC13 inh inactive, PP1 inh confirm 35.1 and PP5 inh counter inactive.
`Cc1cccc2c1N(CCOc1ccc(C(C)(C)C)cc1)C(=O)C2=O` gave p-CIP stab down inactive, PP1 counter 23.3, AI-2 QS mod inactive, T cruzi repl inactive, UBC13 inh inactive, PP1 inh confirm inactive and PP5 inh counter inactive.
Screening Cc1cc(Cl)ccc1OCCCC(=O)NNC(=O)c1ccccc1O returned PP1 counter inactive, AI-2 QS mod inactive, T cruzi repl inactive and UBC13 inh inactive.
Screening COc1ccc(-c2csc(NC(=O)c3ccc(S(=O)(=O)N4CCc5ccccc5C4)cc3)n2)cc1 returned p-CIP stab down inactive, PP1 counter inactive, AI-2 QS mod inactive, T cruzi repl inactive and UBC13 inh inactive.
CCN(CC(=O)Nc1ccc(C)c(S(=O)(=O)N2CCOCC2)c1)Cc1ccccc1 was read as PP1 counter inactive, AI-2 QS mod inactive, T cruzi repl inactive and UBC13 inh inactive.
Screening Cc1cccc2c1N(CCOc1ccccc1Cl)C(=O)C2=O returned p-CIP stab down inactive, PP1 counter 18.1, AI-2 QS mod inactive, T cruzi repl inactive, UBC13 inh inactive, PP1 inh confirm inactive and PP5 inh counter inactive.
`O=C(Nc1ccccc1Cl)C1CCCN1C(=O)OCc1ccccc1` (stereo unspecified) gave p-CIP stab down inactive, PP1 counter inactive, AI-2 QS mod inactive, T cruzi repl inactive and UBC13 inh inactive.
`CCOC(=O)c1ccc(NC(=O)CSc2nnc(CCc3ccc(C)o3)n2-c2ccccc2)cc1` gave p-CIP stab down inactive, PP1 counter 19, AI-2 QS mod inactive, T cruzi repl inactive, UBC13 inh inactive, PP1 inh confirm inactive and PP5 inh counter inactive.
CN(CC(=O)Nc1ccccc1N1CCCC1)S(=O)(=O)c1ccc(F)cc1 was read as PP1 counter 74, AI-2 QS mod inactive, T cruzi repl inactive, UBC13 inh inactive, PP1 inh confirm inactive and PP5 inh counter inactive.

Bioassay records (PubChem BioAssay)
